According to ChEMBL document CHEMBL5058577, “EUbOPEN Chemogenomics Library 2 (Multiplex)” (2022):

System: HEK-293T
Experiment: Multiplex assay against HEK293T
Format: toxicity, cell-based
Conditions: human
Summary of the method: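 At seeding, live cells were stained with Hoechst33342, BioTracker Green Microtubule Cytoskeleton Dye, MitoTracker Red and Annexin V Alexa Fluor 680. After compound addition they were imaged on a CQ1 microscope at 37°C and 5% CO2, and CellPathfinder machine-learning gating sorted them into Hoechst high-intensity objects or normal cells, with normal cells further split into healthy, pyknosed or fragmented nuclei and pyknosed cells into mitotic or apoptotic. Tubulin, mitochondrial-mass and membrane-permeability phenotypes are given as per cents of cells with healthy nuclei.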

[1] = 12 h, 1 µM, compound concentration 1 uM, replicate 1
[2] = 12 h, 1 µM, compound concentration 1 uM, replicate 2
[3] = 12 h, 10 µM, compound concentration 10 uM, replicate 1
[4] = 12 h, 10 µM, compound concentration 10 uM, replicate 2
[5] = 24 h, 1 µM, compound concentration 1 uM, replicate 1
[6] = 24 h, 1 µM, compound concentration 1 uM, replicate 2
[7] = 24 h, 10 µM, compound concentration 10 uM, replicate 1
[8] = 24 h, 10 µM, compound concentration 10 uM, replicate 2
[9] = 48 h, 1 µM, compound concentration 1 uM, replicate 1
[10] = 48 h, 1 µM, compound concentration 1 uM, replicate 2
[11] = 48 h, 10 µM, compound concentration 10 uM, replicate 1
[12] = 48 h, 10 µM, compound concentration 10 uM, replicate 2

## Cc1noc(-c2ccc(-c3ccc(CC(=O)O)cc3)cc2)c1NC(=O)O[C@H](C)c1ccccc1Cl
[1]
  Population Apoptotic (%): 29%
  Population Fragmented Nuclei (%): 7%
  Population Healthy Nuclei (%): 79%
  Population Hoechst High Intensity Objects (%): 5%
  Population Membrane Permeable-Phenotype (%): 0%
  Population Mitochondria Different-Phenotype (%): 38%
  Population Mitotic Cells (%): 70%
  Population Normal (%): 94%
  Population Pyknosed Nuclei (%): 13%
  Population Tubulin-Different-Phenotype (%): 29%
  Total Cell Count: 403
[2]
  Population Apoptotic (%): 59%
  Population Fragmented Nuclei (%): 4%
  Population Healthy Nuclei (%): 77%
  Population Hoechst High Intensity Objects (%): 11%
  Population Mitochondria Different-Phenotype (%): 69%
  Population Mitotic Cells (%): 40%
  Population Normal (%): 88%
  Population Pyknosed Nuclei (%): 17%
  Population Tubulin-Different-Phenotype (%): 28%
  Total Cell Count: 296
[3]
  Population Apoptotic (%): 51%
  Population Fragmented Nuclei (%): 11%
  Population Healthy Nuclei (%): 68%
  Population Hoechst High Intensity Objects (%): 7%
  Population Membrane Permeable-Phenotype (%): 0%
  Population Mitochondria Different-Phenotype (%): 72%
  Population Mitotic Cells (%): 48%
  Population Normal (%): 92%
  Population Pyknosed Nuclei (%): 20%
  Population Tubulin-Different-Phenotype (%): 65%
  Total Cell Count: 295
[4]
  Population Apoptotic (%): 41%
  Population Fragmented Nuclei (%): 8%
  Population Healthy Nuclei (%): 72%
  Population Hoechst High Intensity Objects (%): 14%
  Population Mitochondria Different-Phenotype (%): 69%
  Population Mitotic Cells (%): 58%
  Population Normal (%): 85%
  Population Pyknosed Nuclei (%): 18%
  Population Tubulin-Different-Phenotype (%): 34%
  Total Cell Count: 341
[5]
  Population Apoptotic (%): 22%
  Population Fragmented Nuclei (%): 10%
  Population Healthy Nuclei (%): 79%
  Population Hoechst High Intensity Objects (%): 5%
  Population Membrane Permeable-Phenotype (%): 0%
  Population Mitochondria Different-Phenotype (%): 23%
  Population Mitotic Cells (%): 77%
  Population Normal (%): 94%
  Population Pyknosed Nuclei (%): 9%
  Population Tubulin-Different-Phenotype (%): 17%
  Total Cell Count: 570
[6]
  Population Apoptotic (%): 40%
  Population Fragmented Nuclei (%): 9%
  Population Healthy Nuclei (%): 80%
  Population Hoechst High Intensity Objects (%): 7%
  Population Mitochondria Different-Phenotype (%): 42%
  Population Mitotic Cells (%): 60%
  Population Normal (%): 92%
  Population Tubulin-Different-Phenotype (%): 20%
  Total Cell Count: 378
[7]
  Population Apoptotic (%): 39%
  Population Fragmented Nuclei (%): 7%
  Population Healthy Nuclei (%): 76%
  Population Hoechst High Intensity Objects (%): 8%
  Population Membrane Permeable-Phenotype (%): 1%
  Population Mitochondria Different-Phenotype (%): 58%
  Population Mitotic Cells (%): 60%
  Population Normal (%): 91%
  Population Pyknosed Nuclei (%): 16%
  Population Tubulin-Different-Phenotype (%): 47%
  Total Cell Count: 352
[8]
  Population Apoptotic (%): 32%
  Population Fragmented Nuclei (%): 9%
  Population Healthy Nuclei (%): 75%
  Population Hoechst High Intensity Objects (%): 16%
  Population Membrane Permeable-Phenotype (%): 0%
  Population Mitochondria Different-Phenotype (%): 53%
  Population Mitotic Cells (%): 68%
  Population Normal (%): 83%
  Population Pyknosed Nuclei (%): 15%
  Population Tubulin-Different-Phenotype (%): 38%
  Total Cell Count: 390
[9]
  Population Apoptotic (%): 17%
  Population Fragmented Nuclei (%): 11%
  Population Healthy Nuclei (%): 82%
  Population Hoechst High Intensity Objects (%): 4%
  Population Membrane Permeable-Phenotype (%): 1%
  Population Mitochondria Different-Phenotype (%): 20%
  Population Mitotic Cells (%): 82%
  Population Normal (%): 95%
  Population Pyknosed Nuclei (%): 5%
  Population Tubulin-Different-Phenotype (%): 14%
  Total Cell Count: 930
[10]
  Population Apoptotic (%): 35%
  Population Fragmented Nuclei (%): 12%
  Population Healthy Nuclei (%): 76%
  Population Membrane Permeable-Phenotype (%): 0%
  Population Mitochondria Different-Phenotype (%): 34%
  Population Mitotic Cells (%): 64%
  Population Pyknosed Nuclei (%): 10%
  Population Tubulin-Different-Phenotype (%): 21%
  Total Cell Count: 494
[11]
  Population Apoptotic (%): 38%
  Population Fragmented Nuclei (%): 10%
  Population Healthy Nuclei (%): 79%
  Population Hoechst High Intensity Objects (%): 6%
  Population Membrane Permeable-Phenotype (%): 0%
  Population Mitochondria Different-Phenotype (%): 40%
  Population Mitotic Cells (%): 61%
  Population Normal (%): 93%
  Population Pyknosed Nuclei (%): 10%
  Population Tubulin-Different-Phenotype (%): 33%
  Total Cell Count: 445
[12]
  Population Apoptotic (%): 46%
  Population Fragmented Nuclei (%): 13%
  Population Healthy Nuclei (%): 74%
  Population Hoechst High Intensity Objects (%): 10%
  Population Membrane Permeable-Phenotype (%): 1%
  Population Mitochondria Different-Phenotype (%): 35%
  Population Mitotic Cells (%): 53%
  Population Normal (%): 89%
  Population Pyknosed Nuclei (%): 11%
  Population Tubulin-Different-Phenotype (%): 25%
  Total Cell Count: 508
